ChEMBL document CHEMBL3797143, “Novel S1P1 receptor agonists - Part 5: From amino-to alkoxy-pyridines” (Eur J Med Chem, 2016)
Active and inactive are the calls of the source. No cut-off for these calls is given here.

Experiments:
Rattus norvegicus [1] = experiment: Time duration of maximum lymphocyte count reduction in Wistar rat at 10 mg/kg administered via oral gavage; type: functional
Summary of the method: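 Duration of action is the latest sampling time at which maximal lymphocyte-count reduction was still seen. Male Wistar rats received 10 mg/kg orally, and blood lymphocytes were counted before dosing and at 3, 6 and 24 h (later times in some cases). Mean of 6-8 animals.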

[2] = Half life in Wistar rat at 10 mg/kg administered via oral gavage by LC-MS/MS analysis; type: ADME, organism-based; details: in vivo
Summary of the method: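 Oral half-life was calculated from plasma concentrations measured in the lymphocyte-count study, in which male Wistar rats received 10 mg/kg orally. Plasma was prepared from EDTA blood by centrifugation at 3000 g for 10 min at 4 °C.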

Rattus norvegicus [3] = experiment: Decrease in peripheral blood lymphocyte count in Wistar rat at 10 mg/kg administered via oral gavage measured after 3 hrs; type: functional; set-up: scale not given: the % may be the effect or the level left
Summary of the method: (§1)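 Male Wistar rats (RccHan:WIST) were given 10 mg/kg orally by gavage in vehicle containing 5% DMSO. Blood drawn by sublingual vein puncture under isoflurane before dosing and at the listed times after dosing. Lymphocytes counted on a haematology analyser. Results are % change from baseline, mean of 6-8 animals.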

[4] = Phototoxicity in Balb/c mouse 3T3 clone A31 cells assessed as inhibition of cell viability measured as photo irritancy factor at 0.05 to 100 uM preincubated for 1 hr followed by UVA irradiation measured after 24 hrs by neutral red uptake assay relative to control; type: functional
[5] = Plasma concentration in Wistar rat at 10 mg/kg administered via oral gavage measured after 72 hrs by LC-MS/MS analysis; type: ADME, organism-based
Summary of the method: (§2)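 Male Wistar rats received 10 mg/kg orally by gavage. Blood was drawn at the listed times into EDTA tubes, and plasma was prepared by centrifugation at 3000 g for 10 min at 4 °C. Limit of quantification 3 nM.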

Rattus norvegicus [6] = experiment: Decrease in peripheral blood lymphocyte count in Wistar rat at 10 mg/kg administered via oral gavage measured after 6 hrs; type: functional; set-up: scale not given: the % may be the effect or the level left; summary of the method: as §1
[7] = Plasma concentration in Wistar rat at 10 mg/kg administered via oral gavage measured after 6 hrs by LC-MS/MS analysis; type: ADME, organism-based; summary of the method: as §2
[8] = biological target: Sphingosine 1-phosphate receptor 3 (Homo sapiens, UniProt Q99500); experiment: Agonist activity at human recombinant S1PR3 expressed in CHO cell membranes incubated for 30 mins by [35S]GTPgammaS binding assay in presence of GDP; type: functional
Sequence of Sphingosine 1-phosphate receptor 3 (Q99500 whole entry): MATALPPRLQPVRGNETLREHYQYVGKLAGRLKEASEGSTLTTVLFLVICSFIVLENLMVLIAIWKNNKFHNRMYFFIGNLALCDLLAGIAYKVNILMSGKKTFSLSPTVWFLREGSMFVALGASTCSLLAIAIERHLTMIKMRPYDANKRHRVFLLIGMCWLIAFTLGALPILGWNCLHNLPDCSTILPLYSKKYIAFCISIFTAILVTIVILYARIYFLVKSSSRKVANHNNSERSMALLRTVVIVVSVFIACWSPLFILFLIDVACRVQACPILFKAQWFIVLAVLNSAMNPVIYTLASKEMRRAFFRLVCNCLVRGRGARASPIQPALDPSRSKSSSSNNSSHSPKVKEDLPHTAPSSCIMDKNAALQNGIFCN
Summary of the method: (§3)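 Membranes from CHO cells expressing recombinant human S1P1 or S1P3. Compounds were preincubated with membranes for 30 min at room temperature. Reaction stopped by filtration, membrane-bound 35S-GTPγS counted. Geometric mean of ≥3 independent runs.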

Rattus norvegicus [9] = experiment: Decrease in peripheral blood lymphocyte count in Wistar rat at 10 mg/kg administered via oral gavage measured after 24 hrs; type: functional; set-up: scale not given: the % may be the effect or the level left; summary of the method: as §1
[10] = Plasma concentration in Wistar rat at 10 mg/kg administered via oral gavage measured after 3 hrs by LC-MS/MS analysis; type: ADME, organism-based; summary of the method: as §2
[11] = Phototoxicity in Balb/c mouse 3T3 clone A31 cells assessed as AUC of UV spectra between 310 and 350 nm normalized to compound concentration at 0.05 to 100 uM preincubated for 1 hr followed by UVA irradiation measured after 24 hrs by neutral red uptake assay relative to control; type: functional
[12] = biological target: Sphingosine 1-phosphate receptor 1 (Homo sapiens, UniProt P21453); experiment: Agonist activity at human recombinant S1PR1 expressed in CHO cell membranes incubated for 30 mins by [35S]GTPgammaS binding assay in presence of GDP; type: functional; summary of the method: as §3
Sequence of Sphingosine 1-phosphate receptor 1 (P21453 whole entry): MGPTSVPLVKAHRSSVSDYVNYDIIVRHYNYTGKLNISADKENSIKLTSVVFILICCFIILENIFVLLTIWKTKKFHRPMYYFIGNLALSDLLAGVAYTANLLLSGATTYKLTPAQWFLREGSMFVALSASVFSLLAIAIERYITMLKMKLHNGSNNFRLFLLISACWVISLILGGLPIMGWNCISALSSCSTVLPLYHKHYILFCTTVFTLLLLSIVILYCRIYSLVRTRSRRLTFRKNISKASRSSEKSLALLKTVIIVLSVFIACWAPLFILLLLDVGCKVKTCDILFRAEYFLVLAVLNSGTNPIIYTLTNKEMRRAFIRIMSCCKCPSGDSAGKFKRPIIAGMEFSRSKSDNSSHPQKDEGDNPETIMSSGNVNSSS

[13] = Plasma concentration in Wistar rat at 10 mg/kg administered via oral gavage measured after 24 hrs by LC-MS/MS analysis; type: ADME, organism-based; summary of the method: as §2
Rattus norvegicus [14] = experiment: Decrease in peripheral blood lymphocyte count in Wistar rat at 10 mg/kg administered via oral gavage measured after 72 hrs; type: functional; summary of the method: as §1
Rattus norvegicus [15] = experiment: Decrease in peripheral blood lymphocyte count in Wistar rat at 10 mg/kg administered via oral gavage measured after 144 hrs; type: functional; set-up: scale not given: the % may be the effect or the level left; summary of the method: as §1
Rattus norvegicus [16] = experiment: Decrease in peripheral blood lymphocyte count in Wistar rat at 10 mg/kg administered via oral gavage measured after 96 hrs; type: functional; set-up: scale not given: the % may be the effect or the level left; summary of the method: as §1

Compound | Time (Rattus norvegicus [1]) [h] | half-life [2] [h] | Activity (Rattus norvegicus [3]) [%] | Ratio [4] | concentration at 72 h [5] [nM] | Activity (Rattus norvegicus [6]) [%] | concentration at 6 h [7] [nM] | EC50 [8] [nM] | Activity (Rattus norvegicus [9]) [%] | concentration at 3 h [10] [nM] | Ratio [11] | EC50 [12] [nM] | concentration at 24 h [13] [nM] | Activity (Rattus norvegicus [14]) | Activity (Rattus norvegicus [15]) [%] | Activity (Rattus norvegicus [16])
CCc1cc(-c2noc(-c3cc(OC)nc(C(CC)CC)c3)n2)cc(C)c1OC[C@@H](O)CNC(=O)CO | 6 | 9 | 59 | 0.9 | < 3 | 59 | 470 | 96 | 36 | 750 | 0.05 | 0.4 | 46 | Active | – | –
CCc1cc(-c2noc(-c3cc(OC)cc(C4CCCC4)n3)n2)cc(C)c1OC[C@@H](O)CNC(=O)CO | 6 | – | 58 | 2.4 | – | 61 | – | 800 | 30 | – | 0 | 0.7 | – | – | – | –
CCc1cc(-c2noc(-c3cc(C)nc(OC4CCC4)c3)n2)cc(C)c1OC[C@@H](O)CNC(=O)CO | 96 | – | 66 | – | – | 62 | – | 110 | 72 | – | – | 0.3 | – | – | 21 | 62%
CCc1cc(-c2noc(-c3cc(OC)nc(C4CCCCC4)c3)n2)cc(C)c1OC[C@@H](O)CNC(=O)CO | 24 | – | 58 | – | – | 58 | – | 690 | 72 | – | – | 7.3 | – | – | – | 33%
CCc1cc(-c2noc(-c3cc(C)nc(OC(C)C)c3)n2)cc(C)c1OC[C@@H](O)CNC(=O)CO | 96 | – | 66 | – | – | 67 | – | 95 | 74 | – | – | 0.2 | – | – | 28 | 70%
CCc1cc(-c2noc(-c3cc(C)cc(OC4CCCC4)n3)n2)cc(C)c1OC[C@@H](O)CNC(=O)CO | 6 | 4 | 51 | 2 | – | 58 | 890 | 930 | -18 | 1610 | 0.1 | 1 | 39 | – | – | –
CCc1cc(-c2nc(-c3cc(C)c(OC[C@@H](O)CO)c(CC)c3)no2)cnc1CC(C)C | – | – | – | 1.6 | – | – | – | – | – | – | – | – | – | – | – | –
CCc1cc(-c2noc(-c3ccc(C4CCCC4)c(OC)n3)n2)cc(C)c1OC[C@@H](O)CNC(=O)CO | 6 | 6 | 70 | 6.5 | – | 78 | 500 | 920 | 23 | 690 | 0.17 | 1.4 | 61 | – | – | –
CCc1cc(-c2noc(-c3cc(C4CCCC4)cc(OC)n3)n2)cc(C)c1OC[C@@H](O)CNC(=O)CO | 6 | 5 | 63 | 2.1 | – | 75 | 1300 | 1500 | -2 | 1790 | 0.09 | 4.5 | 100 | – | – | –
CCc1cc(-c2nc(-c3cc(C)c(OC[C@@H](O)CNC(=O)CO)c(CC)c3)no2)cc(OC2CCC2)n1 | 168 | – | 72 | – | – | 75 | – | 55 | 79 | – | – | 1.1 | – | – | – | –
CCc1cc(-c2noc(-c3cc(OC)c(C4CCCC4)cn3)n2)cc(C)c1OC[C@@H](O)CNC(=O)CO | 6 | 4 | 79 | 2.1 | – | 86 | 2020 | 210 | 60 | 2520 | 0.02 | 0.6 | 71 | – | – | –
CCc1cc(-c2noc(-c3cc(OC)nc(C4CCC4)c3)n2)cc(C)c1OC[C@@H](O)CNC(=O)CO | 24 | – | 56 | – | – | 61 | – | 22 | 61 | – | – | 0.3 | – | Active | – | –
CCc1cc(-c2noc(-c3cc(C)nc(N(CC)CC)c3)n2)cc(C)c1OC[C@@H](O)CNC(=O)CO | 72 | – | – | – | – | – | – | – | 70 | – | – | – | – | 62% | – | –
CCc1cc(-c2noc(-c3cc(OC)cc(CC(C)C)n3)n2)cc(C)c1OC[C@@H](O)CNC(=O)CO | 6 | – | 58 | – | – | 66 | – | 1400 | 23 | – | – | 1.5 | – | – | – | –
CCc1cc(-c2noc(-c3cc(OC)cc(C(CC)CC)n3)n2)cc(C)c1OC[C@@H](O)CNC(=O)CO | – | – | – | – | – | – | – | 520 | – | – | – | 1.2 | – | – | – | –
CCc1cc(-c2nnc(-c3cc(C)nc(N(CC)CC)c3)o2)cc(C)c1OC[C@@H](O)CNC(=O)CO | – | – | – | >200 | – | – | – | – | – | – | – | – | – | – | – | –
CCc1cc(-c2noc(-c3cnc(C4CCCC4)c(OC)c3)n2)cc(C)c1OC[C@@H](O)CNC(=O)CO | 24 | 11 | 73 | 7.6 | – | 82 | 2950 | 71 | 84 | 2390 | 0.15 | 0.3 | 970 | – | – | –
CCc1cc(-c2noc(-c3cc(OC)nc(-c4ccccc4)c3)n2)cc(C)c1OC[C@@H](O)CNC(=O)CO | – | – | – | – | – | – | – | 1600 | – | – | – | 28 | – | – | – | –
CCc1cc(-c2nc(-c3cc(C)c(CCC(=O)NCCO)c(CC)c3)no2)cnc1N(C)C(C)C | – | – | – | >200 | – | – | – | – | – | – | – | – | – | – | – | –
CCc1cc(-c2nnc(-c3cc(C)nc(CC(C)C)c3)o2)cc(C)c1OC[C@@H](O)CNC(=O)CO | – | – | – | 1.1 | – | – | – | – | – | – | – | – | – | – | – | –
CCc1cc(-c2noc(-c3cc(C)nc(C(CC)CC)c3)n2)cc(C)c1OC[C@@H](O)CNC(=O)CO | – | – | – | 1.7 | – | – | – | – | – | – | – | – | – | – | – | –
CCc1cc(-c2noc(-c3cc(OC4CCCC4)cc(C)n3)n2)cc(C)c1OC[C@@H](O)CNC(=O)CO | <3 | < 3 | 50 | 1.3 | – | 36 | 510 | 1400 | -33 | 1560 | 0 | 11 | < 9 | – | – | –
CCc1cc(-c2nc(-c3cc(C)c(OC[C@@H](O)CNC(=O)CO)c(CC)c3)no2)cc(OC2CCCC2)n1 | 24 | – | 64 | – | – | 71 | – | 50 | 76 | – | – | 1.1 | – | – | – | Active
CCc1cc(-c2noc(-c3cnc(OC4CCCC4)c(C)c3)n2)cc(C)c1OC[C@@H](O)CNC(=O)CO | 24 | 16 | 76 | 1.4 | – | 85 | 960 | 140 | 85 | 1140 | 0.02 | 0.7 | 510 | – | – | –
CCc1cc(-c2noc(-c3cnc(C)c(OC4CCCC4)c3)n2)cc(C)c1OC[C@@H](O)CNC(=O)CO | – | – | – | – | – | – | – | 38 | – | – | – | 21 | – | – | – | –
CCc1cc(-c2noc(-c3cc(C(CC)CC)cc(OC)n3)n2)cc(C)c1OC[C@@H](O)CNC(=O)CO | <3 | 4 | 57 | – | – | 50 | 240 | 180 | -10 | 410 | – | 1.1 | 12 | – | – | –
CCc1cc(-c2noc(-c3cnc(OC)c(C4CCCC4)c3)n2)cc(C)c1OC[C@@H](O)CNC(=O)CO | – | – | – | – | – | – | – | 17 | – | – | – | 1.5 | – | – | – | –
